Data published in ChEMBL document CHEMBL1938272 (Bioorg Med Chem, 2012).
pIC50: −log10 of the molar value.

Key:
Aromatase [1] = target: T1, Aromatase (Homo sapiens, UniProt P11511); conditions: 2 h, read-out: Imax
T1 sequence (P11511 whole entry): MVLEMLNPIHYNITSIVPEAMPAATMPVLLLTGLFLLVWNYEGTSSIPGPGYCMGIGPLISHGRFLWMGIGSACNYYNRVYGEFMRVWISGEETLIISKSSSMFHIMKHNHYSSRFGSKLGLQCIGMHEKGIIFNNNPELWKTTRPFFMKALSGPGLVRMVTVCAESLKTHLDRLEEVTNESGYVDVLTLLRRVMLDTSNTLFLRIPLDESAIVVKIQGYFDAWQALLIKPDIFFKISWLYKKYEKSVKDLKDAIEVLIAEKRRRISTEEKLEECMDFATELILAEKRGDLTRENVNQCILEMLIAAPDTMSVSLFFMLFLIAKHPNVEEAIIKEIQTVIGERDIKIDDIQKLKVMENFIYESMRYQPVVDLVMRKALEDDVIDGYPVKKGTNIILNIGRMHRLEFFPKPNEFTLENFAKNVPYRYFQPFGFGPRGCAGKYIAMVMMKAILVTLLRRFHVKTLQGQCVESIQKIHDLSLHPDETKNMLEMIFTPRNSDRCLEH

Aromatase [2] = target: T1, Aromatase
MCF7 = test: Antiproliferative activity against human MCF7 cells after 72 hrs by SRB assay; format: functional, cell-based; conditions: MCF7, 72 h
How it was run: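 MCF-7 breast cancer cells exposed to serially diluted compounds (DMSO) for 72 h at 37 °C in CO2 incubator; fixed with 10% trichloroacetic acid, stained with 0.4% SRB, OD read at 515 nm. Zero-day control of 1 × 10^4 cells per well processed after 30 min. Survival = (OD test − OD zero-day)/(OD control − OD zero-day) × 100; IC50 from survival.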

[3] = target: NAD(P)H dehydrogenase [quinone] 1 (Mus musculus) (UniProt Q64669); test: Induction of QR1-mediated cytoprotective activity in mouse Hepa-1c1c7 cells at 50 uM assessed as cell survival; format: cell-based
RAW264.7 = test: Antiinflammatory activity in mouse RAW264.7 cells assessed as inhibition of LPS-induced NO production at 40 uM preincubated for 30 mins before LPS challenge by Griess method
[4] = tested on: Radical scavenging activity; test: Antioxidant activity assessed as DPPH free radical scavenging activity at 400 uM after 30 mins by spectrophotometry; format: functional
[5] = target: NAD(P)H dehydrogenase [quinone] 1 (Mus musculus) (UniProt Q64669); test: Induction of QR1-mediated cytoprotective activity in mouse TAOc1 mutant Hepa cells at 50 uM assessed as cell survival; format: cell-based
[6] = target: NAD(P)H dehydrogenase [quinone] 1 (Mus musculus) (UniProt Q64669); test: Induction of QR1-mediated cytoprotective activity in mouse BPrc1 cells at 50 uM assessed as cell survival; format: cell-based
HEK293 = test: Inhibition of TNFalpha-activated NF-kappaB expressed in HEK293 cells at 50 uM by luciferase reporter gene assay; format: cell-based
[7] = target: NAD(P)H dehydrogenase [quinone] 1 (Mus musculus) (UniProt Q64669); test: Induction of QR1 activity in mouse Hepa-1c1c7 cells using MTT as substrate by spectrophotometry; format: cell-based
How it was run: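 Mouse hepatoma Hepa 1c1c7 cells were incubated with compound, then permeabilised with digitonin. QR1 activity was read as MTT reduction to formazan at 595 nm, with crystal violet total protein run in parallel. Induction ratio is activity versus control; CD is the concentration doubling activity, derived only when the ratio is above 2.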

[8] = target: NAD(P)H dehydrogenase [quinone] 1 (Mus musculus) (UniProt Q64669); test: Induction of QR1 activity in mouse BPrc1 cells using MTT as substrate by spectrophotometry; format: cell-based
[9] = target: NAD(P)H dehydrogenase [quinone] 1 (Mus musculus) (UniProt Q64669); test: Induction of QR1 activity in mouse TAOc1 mutant Hepa cells using MTT as substrate by spectrophotometry; format: cell-based

Chain of NAD(P)H dehydrogenase [quinone] 1 (Mus musculus) (Q64669 whole entry): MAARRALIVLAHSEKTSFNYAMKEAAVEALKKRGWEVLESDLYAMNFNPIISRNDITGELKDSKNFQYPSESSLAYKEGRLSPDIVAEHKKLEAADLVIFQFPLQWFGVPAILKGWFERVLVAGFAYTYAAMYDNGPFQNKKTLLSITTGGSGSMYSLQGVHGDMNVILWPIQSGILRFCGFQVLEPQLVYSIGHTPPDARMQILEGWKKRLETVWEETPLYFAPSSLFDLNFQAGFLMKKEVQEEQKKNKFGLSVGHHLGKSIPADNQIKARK

N#Cc1ccc(-c2nsc(-c3ccc(C#N)cc3)n2)cc1
inhibition at 50 µM (Aromatase [1]): 38.5% | pIC50 (Aromatase [2]): < 4.30 | pIC50 (MCF7): 4.50 | Survival [3]: 46.2% | inhibition at 40 µM (RAW264.7): -0.4% | inhibition [4]: 6%

Brc1ccc(-c2nsc(-c3ccc(Br)cc3)n2)cc1
inhibition at 50 µM (Aromatase [1]): 37.4% | pIC50 (Aromatase [2]): < 4.30 | Survival [3]: 87% | inhibition at 40 µM (RAW264.7): 17.1% | Survival [5]: 80.1% | inhibition [4]: 0.8% | Survival [6]: 60.3% | inhibition (HEK293): 0%

Clc1ccc(-c2nsc(-c3ccc(Cl)cc3)n2)cc1
inhibition at 50 µM (Aromatase [1]): 9.7% | CD [7]: 4 µM | pIC50 (Aromatase [2]): < 4.30 | Survival [3]: 78.3% | inhibition at 40 µM (RAW264.7): 5.1% | Survival [5]: 77.8% | inhibition [4]: 2.7% | Survival [6]: 79.3% | inhibition (HEK293): 0%

Oc1ccc(/C=C\c2cc(O)cc(O)c2)cc1
CD [8]: 49.7 µM | Survival [3]: 89.3% | Survival [5]: 100% | Survival [6]: 77.8%

Clc1cccc(-c2nsc(-c3cccc(Cl)c3Cl)n2)c1Cl
inhibition at 50 µM (Aromatase [1]): 45.9% | CD [7]: 2 µM | pIC50 (Aromatase [2]): < 4.30 | pIC50 (MCF7): 4.99 | Survival [3]: 47% | inhibition at 40 µM (RAW264.7): 21.4% | Survival [5]: 74.5% | inhibition [4]: 11.1% | Survival [6]: 56.3% | inhibition (HEK293): 0%

CC(C)(C)c1ccc(-c2nsc(-c3ccc(C(C)(C)C)cc3)n2)cc1
inhibition at 50 µM (Aromatase [1]): 43.5% | CD [7]: 27.7 µM | pIC50 (Aromatase [2]): < 4.30 | Survival [3]: 47.5% | inhibition at 40 µM (RAW264.7): 0.5% | Survival [5]: 74.1% | inhibition [4]: 2.9% | Survival [6]: 85.1% | inhibition (HEK293): 0%

Fc1ccccc1-c1nsc(-c2ccccc2F)n1
inhibition at 50 µM (Aromatase [1]): 53.2% | pIC50 (Aromatase [2]): < 4.30 | pIC50 (MCF7): 4.50 | Survival [3]: 86.2% | inhibition at 40 µM (RAW264.7): 24.6% | Survival [5]: 82.5% | inhibition [4]: 3.8% | Survival [6]: 88.4%

Cc1ccc(-c2nsc(-c3ccc(C)cc3)n2)cc1
inhibition at 50 µM (Aromatase [1]): 21.3% | pIC50 (Aromatase [2]): < 4.30 | Survival [3]: 96.8% | inhibition at 40 µM (RAW264.7): 9.6% | inhibition [4]: 7.2%

Fc1ccc(-c2nsc(-c3ccc(F)cc3)n2)cc1
inhibition at 50 µM (Aromatase [1]): 45.2% | pIC50 (Aromatase [2]): < 4.30 | pIC50 (MCF7): 4.73 | Survival [3]: 96.3% | inhibition at 40 µM (RAW264.7): 22.2% | Survival [5]: 83% | inhibition [4]: 6.9% | Survival [6]: 86.4% | inhibition (HEK293): 0%

Oc1ccc(/C=C/c2cc(O)cc(O)c2)cc1
Survival [3]: 88.7% | Survival [5]: 86.3% | Survival [6]: 86.3%

N#Cc1cccc(-c2nsc(-c3cccc(C#N)c3)n2)c1
inhibition at 50 µM (Aromatase [1]): 22.1% | pIC50 (Aromatase [2]): < 4.30 | Survival [3]: 57.9% | inhibition at 40 µM (RAW264.7): 26.4% | inhibition [4]: 1.4%

O=[N+]([O-])c1ccc(-c2nsc(-c3ccc([N+](=O)[O-])cc3)n2)cc1
inhibition at 50 µM (Aromatase [1]): 29.4% | pIC50 (Aromatase [2]): < 4.30 | Survival [3]: 78.9% | inhibition at 40 µM (RAW264.7): 1.6% | inhibition [4]: 7.3%

Oc1ccc(CCc2cc(O)cc(O)c2)cc1 [DIHYDRORESVERATROL]
inhibition at 50 µM (Aromatase [1]): 37.8% | pIC50 (Aromatase [2]): < 4.30 | pIC50 (MCF7): 4.52 | Survival [3]: 82.6% | inhibition at 40 µM (RAW264.7): 36.2% | inhibition [4]: 14.7% | inhibition (HEK293): 16.7%

Ic1cccc(-c2nsc(-c3cccc(I)c3)n2)c1
inhibition at 50 µM (Aromatase [1]): 30.6% | CD [7]: 3.1 µM | pIC50 (Aromatase [2]): < 4.30 | pIC50 (MCF7): 4.43 | Survival [3]: 103% | inhibition at 40 µM (RAW264.7): 15.6% | Survival [5]: 73.6% | inhibition [4]: 14.3% | Survival [6]: 77.3% | inhibition (HEK293): 0%

Clc1ccc(Cl)c(-c2nsc(-c3cc(Cl)ccc3Cl)n2)c1
inhibition at 50 µM (Aromatase [1]): 16.6% | CD [9]: 41 µM | pIC50 (Aromatase [2]): < 4.30 | pIC50 (MCF7): 4.75 | CD [8]: 44.5 µM | Survival [3]: 88.1% | inhibition at 40 µM (RAW264.7): 17.9% | Survival [5]: 82.8% | inhibition [4]: 1% | Survival [6]: 94.7%
